For one assay, the system named is HCT116 cells. As to the kind of experiment: FACS cell cycle analysis in HCT116 cells. The assay is classed as cell-based, human. Conditions: 48 h, 500 nM compound.
The test system of a further assay is HEK293. The assay can be described thus: Cell Titer Glo cell viability assay HEK293. Type of assay: cell-based. The settings on record: Homo sapiens, HEK293, 72 h, read-out: HEK293 IC50. The method in brief: (§1)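 Cells from a human cancer line panel were treated with the test compound across a dose-response series.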
For another assay, the system named is PC3. The assay can be described thus: Cell Titer Glo cell viability assay PC3. Type of assay: cell-based. The settings on record: Homo sapiens, PC-3, 72 h, read-out: PC3 IC50. The method in brief: as §1
A further assay deals with BRD4 (Homo sapiens, UniProt O60885). The assay can be described thus: Biochemical assay BRD4.
The next assay relates to Jurkat cells. As to the kind of experiment: Anti-proliferative activity in Jurkat cells. The assay is classed as cell-based. The settings on record: Homo sapiens, read-out: IC50 (cytotoxic, anti-proliferative activity).
The test system of assay [1] is panel of 468 human wild-type and mutant kinases. The assay can be described thus: KINOMEscan kinase profiling, panel of 468 kinases. The assay is classed as binding. The settings on record: KINOMEscan at 1 μM compound concentration.
The target in a further assay is LRRK2 (Homo sapiens, UniProt Q5S007). The assay can be described thus: Biochemical assay LRRK2.
Assay [2] addresses T1, recombinant purified Aurora A protein (Homo sapiens, UniProt O14965).
T1 sequence (O14965 1-403): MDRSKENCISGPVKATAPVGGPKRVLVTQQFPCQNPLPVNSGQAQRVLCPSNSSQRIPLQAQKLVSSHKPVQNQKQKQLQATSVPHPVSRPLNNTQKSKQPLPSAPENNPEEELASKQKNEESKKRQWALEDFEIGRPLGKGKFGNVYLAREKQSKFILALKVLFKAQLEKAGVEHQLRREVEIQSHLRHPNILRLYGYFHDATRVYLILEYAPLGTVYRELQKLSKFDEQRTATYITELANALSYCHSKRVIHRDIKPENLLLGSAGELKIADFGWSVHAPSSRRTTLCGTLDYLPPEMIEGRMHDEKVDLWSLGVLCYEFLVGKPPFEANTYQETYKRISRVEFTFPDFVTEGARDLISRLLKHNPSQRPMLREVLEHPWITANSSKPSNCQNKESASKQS
As to the kind of experiment: LC-MS/MS covalent labeling of recombinant Aurora A. Conditions: compound at 10 fold excess with recombinant purified Aurora A. Type of assay: binding.

Another assay concerns HCT116. The assay can be described thus: Cell Titer Glo cell viability assay HCT116. The assay is classed as cell-based. Conditions: Homo sapiens, HCT-116, 72 h, read-out: HCT116 IC50. The method in brief:
as §1

Another assay concerns the target ABL1 Y253F (Homo sapiens, UniProt P00519, Y253F). The assay can be described thus: Biochemical kinase assay ABL1 Y253F.

Some results are limits rather than exact numbers.

Sequence of LRRK2 (Q5S007 whole entry, species assumed): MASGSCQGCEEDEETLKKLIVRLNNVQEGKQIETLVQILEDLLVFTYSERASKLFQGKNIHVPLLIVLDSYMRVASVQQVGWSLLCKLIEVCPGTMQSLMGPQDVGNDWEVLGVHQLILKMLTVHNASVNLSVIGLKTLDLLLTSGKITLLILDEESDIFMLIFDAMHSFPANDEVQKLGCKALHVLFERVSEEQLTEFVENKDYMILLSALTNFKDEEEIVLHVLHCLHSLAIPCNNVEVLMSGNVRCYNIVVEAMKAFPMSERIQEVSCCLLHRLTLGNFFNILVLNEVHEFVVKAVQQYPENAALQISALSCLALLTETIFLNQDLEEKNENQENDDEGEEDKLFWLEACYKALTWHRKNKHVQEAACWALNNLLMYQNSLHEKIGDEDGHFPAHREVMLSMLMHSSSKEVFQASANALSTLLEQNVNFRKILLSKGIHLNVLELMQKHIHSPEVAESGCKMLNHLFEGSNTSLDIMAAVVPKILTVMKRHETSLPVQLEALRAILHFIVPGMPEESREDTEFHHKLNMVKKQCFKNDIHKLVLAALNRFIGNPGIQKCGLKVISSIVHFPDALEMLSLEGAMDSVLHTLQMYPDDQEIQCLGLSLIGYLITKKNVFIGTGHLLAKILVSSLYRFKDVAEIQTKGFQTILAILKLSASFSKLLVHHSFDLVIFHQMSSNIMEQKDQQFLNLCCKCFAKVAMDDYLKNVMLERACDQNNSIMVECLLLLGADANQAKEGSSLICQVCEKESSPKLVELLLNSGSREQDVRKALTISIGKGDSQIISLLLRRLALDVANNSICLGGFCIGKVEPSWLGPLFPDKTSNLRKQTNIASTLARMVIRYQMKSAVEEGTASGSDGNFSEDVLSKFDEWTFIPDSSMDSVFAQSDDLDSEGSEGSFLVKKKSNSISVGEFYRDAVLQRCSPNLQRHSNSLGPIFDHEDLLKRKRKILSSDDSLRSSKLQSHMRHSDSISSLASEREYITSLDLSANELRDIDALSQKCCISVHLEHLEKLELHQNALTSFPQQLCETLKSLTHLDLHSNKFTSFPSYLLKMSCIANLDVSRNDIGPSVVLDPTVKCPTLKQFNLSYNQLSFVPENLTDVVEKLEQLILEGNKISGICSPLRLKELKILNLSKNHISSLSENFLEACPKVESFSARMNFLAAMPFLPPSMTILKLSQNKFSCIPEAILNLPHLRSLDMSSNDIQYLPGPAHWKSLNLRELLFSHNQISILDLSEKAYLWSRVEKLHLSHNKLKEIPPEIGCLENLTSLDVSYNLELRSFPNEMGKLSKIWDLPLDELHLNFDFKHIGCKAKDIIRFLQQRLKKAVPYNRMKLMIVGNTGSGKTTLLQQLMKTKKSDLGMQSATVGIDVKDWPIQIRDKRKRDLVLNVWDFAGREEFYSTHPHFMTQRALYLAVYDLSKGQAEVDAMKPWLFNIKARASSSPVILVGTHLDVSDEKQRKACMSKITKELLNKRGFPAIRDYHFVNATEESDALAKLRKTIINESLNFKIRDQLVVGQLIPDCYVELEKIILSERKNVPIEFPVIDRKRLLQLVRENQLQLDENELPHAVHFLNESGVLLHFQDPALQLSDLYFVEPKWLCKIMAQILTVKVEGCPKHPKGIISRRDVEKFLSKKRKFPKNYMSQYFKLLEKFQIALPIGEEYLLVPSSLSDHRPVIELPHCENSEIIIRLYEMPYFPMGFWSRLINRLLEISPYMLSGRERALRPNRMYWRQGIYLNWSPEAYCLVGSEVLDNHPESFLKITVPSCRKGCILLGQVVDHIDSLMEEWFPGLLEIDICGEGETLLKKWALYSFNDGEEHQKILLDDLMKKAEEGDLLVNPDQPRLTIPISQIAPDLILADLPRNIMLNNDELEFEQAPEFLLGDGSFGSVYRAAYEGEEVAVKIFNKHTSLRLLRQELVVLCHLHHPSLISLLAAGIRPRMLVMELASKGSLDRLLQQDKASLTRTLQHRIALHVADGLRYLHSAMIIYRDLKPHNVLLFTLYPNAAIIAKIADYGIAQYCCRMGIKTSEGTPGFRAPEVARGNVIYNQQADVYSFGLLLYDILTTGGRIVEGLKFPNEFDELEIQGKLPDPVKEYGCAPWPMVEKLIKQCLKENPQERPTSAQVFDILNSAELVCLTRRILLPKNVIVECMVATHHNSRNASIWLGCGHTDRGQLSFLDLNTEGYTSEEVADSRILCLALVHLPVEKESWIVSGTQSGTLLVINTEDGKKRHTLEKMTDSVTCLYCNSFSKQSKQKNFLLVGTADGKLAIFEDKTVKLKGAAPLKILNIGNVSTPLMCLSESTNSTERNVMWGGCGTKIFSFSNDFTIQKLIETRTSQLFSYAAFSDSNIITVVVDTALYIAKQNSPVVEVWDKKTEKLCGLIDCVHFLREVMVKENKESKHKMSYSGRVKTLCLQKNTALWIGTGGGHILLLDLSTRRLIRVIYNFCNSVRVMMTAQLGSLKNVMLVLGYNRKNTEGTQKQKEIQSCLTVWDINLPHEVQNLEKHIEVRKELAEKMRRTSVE

For the molecule `CCOC(=O)c1[nH]cc2c1NC1=C(C(=O)CCC1)[C@H]2c1cccc(Oc2nc3ccccc3[nH]2)c1` [SAR156497, reference compound], the “effect on cell cycle (FACS)” value in the assay on HCT116 cells was “failed cytokinesis and accumulation of cells that contain 4N DNA (polyploidy)”.

For `C=CC(=O)Nc1ccc(C(=O)Nc2ccc(Nc3ncc4c(n3)N(C)c3ccc(C)cc3C(=O)N4C)cc2)cc1` [compound 1], the IC50 in the assay with HEK293 was 250 ± 48 nM; with PC3, 990 ± 1500 nM; in the assay with Jurkat cells, 370 nM. In addition, the “activity against BRD4” value on BRD4 was “inactive”. The “effect on cell cycle (FACS)” value in the assay with HCT116 cells was “failed cytokinesis and accumulation of cells that contain 4N DNA (polyploidy)”. In addition, the kinome-wide selectivity entry in assay [1] is recorded as “exclusively on-target activity”. Moreover, the “activity against LRRK2” value at LRRK2 is “inactive”. Moreover, the “labeling of Aurora A by LC-MS/MS” value in [2] is “no labeling”.

Consider `CCC(=O)Nc1ccc(C(=O)Nc2ccc(Nc3ncc4c(n3)N(C)c3ccc(C)cc3C(=O)N4C)cc2)cc1` [compound 2], for which the IC50 was approximately 100 nM with HCT116, approximately 100 nM in the assay with HEK293, approximately 100 nM with PC3 and more than 10 µM on ABL1 Y253F. The “activity against BRD4” value at BRD4 is “inactive”. Also, the “activity against LRRK2” value on LRRK2 was “inactive”.

For the origin of these results see article PMC11892687 (Bioorganic & medicinal chemistry letters, 2017).
